{"source": "ChEMBL document CHEMBL1152918", "about": "“Simplexins A-I, eunicellin-based diterpenoids from the soft coral Klyxum simplex” (2009)", "type_in_all_cases": "functional", "key": {"Daoy": {"tested_on": "Daoy", "experiment": "Cytotoxicity against human DaOY cells by MTT assay", "conditions": "read-out: ED50 (the source's name)"}, "RAW264.7 [1]": {"tested_on": "RAW264.7", "experiment": "Antiinflammatory activity against LPS-stimulated mouse RAW264.7 cells assessed as reduction in COX-2 level at 10 uM relative to control", "method_in_brief": "(§1)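 Immunoblot measured iNOS and COX-2 protein levels in RAW264.7 macrophages stimulated with LPS and treated at 10 μM. Levels are expressed as a percentage of cells given LPS alone.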"}, "RAW264.7 [2]": {"tested_on": "RAW264.7", "experiment": "Antiinflammatory activity against LPS-stimulated mouse RAW264.7 cells assessed as reduction in iNOS level at 10 uM relative to control", "design": "scale not given: the % may be the effect or the level left", "method_in_brief": "as §1"}, "MCF7": {"tested_on": "MCF7", "experiment": "Cytotoxicity against human MCF7 cells by MTT assay", "conditions": "read-out: ED50 (the source's name)"}, "HeLa": {"tested_on": "HeLa", "experiment": "Cytotoxicity against human HeLa cells by MTT assay", "conditions": "read-out: ED50 (the source's name)"}, "HEp-2": {"tested_on": "HEp-2", "experiment": "Cytotoxicity against human Hep2 cells by MTT assay", "conditions": "read-out: ED50 (the source's name)"}}, "note": "Calls of active or inactive are those of the source. No cut-off for these calls is given here.", "data": [{"smiles": "C=C1C[C@H]2O[C@H]([C@H]3[C@@H]2[C@](C)(OC(C)=O)CC[C@@H]3C(C)C)[C@](C)(OC(=O)CCC)CC[C@@H]1O", "note": "[SIMPLEXIN A]", "values": [{"measurement": "EC50", "setting": "Daoy", "value": 10.4, "unit": "µg/mL"}, {"measurement": "Activity", "setting": "RAW264.7 [1]", "value": "inactive"}, {"measurement": "Activity", "setting": "RAW264.7 [2]", "value": 15.9, "unit": "%"}, {"measurement": "EC50", "setting": "MCF7", "value": 12.1, "unit": "µg/mL"}, {"measurement": "EC50", "setting": "HeLa", "value": "> 20", "unit": "µg/mL"}, {"measurement": "EC50", "setting": "HEp-2", "value": 12.1, "unit": "µg/mL"}]}, {"smiles": "CCCC(=O)O[C@]1(C)CC[C@H](O)[C@@](C)(O)C[C@H]2O[C@@H]1[C@H]1[C@@H]2[C@](C)(OC(C)=O)CC[C@@H]1C(C)C", "note": "[SIMPLEXIN B]", "values": [{"measurement": "EC50", "setting": "Daoy", "value": "> 20", "unit": "µg/mL"}, {"measurement": "EC50", "setting": "MCF7", "value": "> 20", "unit": "µg/mL"}, {"measurement": "EC50", "setting": "HeLa", "value": "> 20", "unit": "µg/mL"}, {"measurement": "EC50", "setting": "HEp-2", "value": "> 20", "unit": "µg/mL"}]}, {"smiles": "CCCC(=O)O[C@H]1[C@H](C(C)C)[C@@H]2[C@@H]([C@H]3C[C@](C)(O)[C@@H](OC(C)=O)CC[C@@](C)(OC(=O)CCC)[C@@H]2O3)[C@](C)(O)[C@@H]1OC(C)=O", "note": "[SIMPLEXIN C]", "values": [{"measurement": "EC50", "setting": "Daoy", "value": "> 20", "unit": "µg/mL"}, {"measurement": "EC50", "setting": "MCF7", "value": "> 20", "unit": "µg/mL"}, {"measurement": "EC50", "setting": "HeLa", "value": "> 20", "unit": "µg/mL"}, {"measurement": "EC50", "setting": "HEp-2", "value": "> 20", "unit": "µg/mL"}]}, {"smiles": "CCCC(=O)O[C@H]1[C@H](C(C)C)[C@@H]2[C@@H]([C@H]3C[C@](C)(O)[C@@H](OC(=O)CCC)CC[C@@](C)(OC(=O)CCC)[C@@H]2O3)[C@](C)(O)[C@@H]1OC(C)=O", "note": "[SIMPLEXIN D]", "values": [{"measurement": "EC50", "setting": "Daoy", "value": 15.3, "unit": "µg/mL"}, {"measurement": "Activity", "setting": "RAW264.7 [1]", "value": "inactive"}, {"measurement": "Activity", "setting": "RAW264.7 [2]", "value": 37.7, "unit": "%"}, {"measurement": "EC50", "setting": "MCF7", "value": 14.5, "unit": "µg/mL"}, {"measurement": "EC50", "setting": "HeLa", "value": "> 20", "unit": "µg/mL"}, {"measurement": "EC50", "setting": "HEp-2", "value": "> 20", "unit": "µg/mL"}]}, {"smiles": "C=CC(=O)O[C@H]1CC[C@@](C)(OC(=O)CCC)[C@@H]2O[C@H](C[C@]1(C)O)[C@@H]1[C@H]2[C@@H](C(C)C)[C@H](OC(=O)CCC)[C@@H](OC(C)=O)[C@@]1(C)O", "note": "[SIMPLEXIN E]", "values": [{"measurement": "EC50", "setting": "Daoy", "value": 12.8, "unit": "µg/mL"}, {"measurement": "Activity", "setting": "RAW264.7 [1]", "value": 37.7, "unit": "%"}, {"measurement": "Activity", "setting": "RAW264.7 [2]", "value": 4.8, "unit": "%"}, {"measurement": "EC50", "setting": "MCF7", "value": 7.19, "unit": "µg/mL"}, {"measurement": "EC50", "setting": "HeLa", "value": 17.4, "unit": "µg/mL"}, {"measurement": "EC50", "setting": "HEp-2", "value": 10.7, "unit": "µg/mL"}]}, {"smiles": "CCCC(=O)O[C@]1(C)CC[C@H](OC(C)=O)[C@@](C)(O)C[C@H]2O[C@@H]1[C@@H]1[C@@H](C(C)C)[C@H](O)[C@@H](OC(C)=O)[C@@](C)(O)[C@@H]12", "note": "[SIMPLEXIN F]", "values": [{"measurement": "EC50", "setting": "Daoy", "value": "> 20", "unit": "µg/mL"}, {"measurement": "EC50", "setting": "MCF7", "value": "> 20", "unit": "µg/mL"}, {"measurement": "EC50", "setting": "HeLa", "value": "> 20", "unit": "µg/mL"}, {"measurement": "EC50", "setting": "HEp-2", "value": "> 20", "unit": "µg/mL"}]}, {"smiles": "CC(=O)O[C@H]1CC[C@@](C)(OC(C)=O)[C@@H]2O[C@H](C[C@]1(C)O)[C@@H]1[C@H]2[C@@H](C(C)C)[C@H](O)C[C@@]1(C)OC(C)=O", "note": "[SIMPLEXIN I]", "values": [{"measurement": "EC50", "setting": "Daoy", "value": "> 20", "unit": "µg/mL"}, {"measurement": "EC50", "setting": "MCF7", "value": "> 20", "unit": "µg/mL"}, {"measurement": "EC50", "setting": "HeLa", "value": "> 20", "unit": "µg/mL"}, {"measurement": "EC50", "setting": "HEp-2", "value": "> 20", "unit": "µg/mL"}]}]}
